Reference: ChEMBL document CHEMBL2346636, “Synthesis and biological evaluation of substituted imidazoquinoline derivatives as mPGES-1 inhibitors” (Bioorg Med Chem, 2013)
pIC50: −log10 of the molar value.

Key:
[1] = biological target: T1, Prostaglandin E synthase (Homo sapiens, UniProt O14684); test: Inhibition of mPGES1 (unknown origin) transfected in HEK293 cells co-expressing COX1 using arachidonic acid as substrate assessed as inhibition of PGE2 production incubated for 30 mins prior to arachidonic acid addition measured after 60 mins by HTRF assay; type: cell-based
T1 sequence (O14684 whole entry): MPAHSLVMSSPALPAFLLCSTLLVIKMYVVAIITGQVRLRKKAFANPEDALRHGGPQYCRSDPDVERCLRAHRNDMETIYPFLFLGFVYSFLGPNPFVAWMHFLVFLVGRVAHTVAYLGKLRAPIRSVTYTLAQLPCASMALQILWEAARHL
In short: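 Enzyme source was microsomes from HEK293 cells co-transfected with mPGES-1 and COX-1, in 100 mM Tris-HCl pH 8.0 with 5 mM EDTA, 1 mM GSH, phenol and hematin. Compound was added in DMSO (final 1%) and preincubated 30 min at room temperature. Arachidonic acid in 0.1 M KOH started the reaction, which ran 60 min at room temperature. It was stopped with 1 M HCl, neutralized with 1 M NaOH, and PGE2 was quantified by HTRF.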

[2] = Half life of the compound in NaOH/THF/MeOH at room temperature; type: physicochemical
In short: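 Boc-protected compound in 1 M NaOH (10 equiv) in THF/MeOH at room temperature. Deprotection was followed and reported as T1/2 (half-deprotection time) and the time to complete deprotection.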

[3] = Half life of the compound in HCl/THF at room temperature; type: physicochemical
In short: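 Boc-protected compound in 4 M HCl (10 equiv) in THF at room temperature. Deprotection was followed over time and reported as the time to half-conversion (T1/2) and the time to completion.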

[4] = Half life of the compound in TFA at room temperature; type: physicochemical
In short: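 SEM- and Boc-protected compounds in TFA (100 equiv) at room temperature. Deprotection was monitored and reported as the time to half-conversion (T1/2) and the time to full conversion.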

[5] = Half life of the compound in TBAF/THF under reflux
[6] = Stability of the compound in NaOH/THF at room temperature; type: physicochemical
In short: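 SEM-protected compound in 1 M NaOH (10 equiv) in THF at room temperature. Deprotection was monitored for up to 12 h.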

| pIC50 [1] | Compound | further results |
| --- | --- | --- |
| < 5.00 | O=c1[nH]c2cc(Br)ccc2c2nc(-c3ccccc3Cl)n(Cc3ccccc3)c12 | – |
| 7.07 | Cn1c(=O)c2[nH]c(-c3ccccc3Cl)nc2c2ccc(Br)cc21 | – |
| 6.97 | CCn1c(=O)c2[nH]c(-c3ccccc3Cl)nc2c2ccc(Br)cc21 | – |
| 6.41 | CN(C)c1nc2cc(Br)ccc2c2[nH]c(-c3ccccc3Cl)nc12 | – |
| 7.23 | CCSc1nc2cc(Br)ccc2c2[nH]c(-c3ccccc3Cl)nc12 | – |
| 6.20 | CNc1nc2cc(Br)ccc2c2nc(-c3ccccc3Cl)[nH]c12 | – |

Continued, molecule first:

| Compound | pIC50 [1] | further results |
| --- | --- | --- |
| Cn1c(-c2ccccc2Cl)nc2c3ccc(Br)cc3n(C)c(=O)c21 | < 5.00 | – |
| Cn1c(=O)c2c(nc(-c3ccccc3Cl)n2C(=O)OC(C)(C)C)c2ccc(Br)cc21 | – | half-life [2]: 15 min; half-life [3]: 30 min; half-life [4]: < 5 min |
| CSc1nc2cc(Br)ccc2c2nc(-c3ccccc3Cl)[nH]c12 | 7.51 | – |
| Cn1c(=O)c2c(nc(-c3ccccc3Cl)n2COCC[Si](C)(C)C)c2ccc(Br)cc21 | – | half-life [5]: 30 min; Stability [6]: Stable; half-life [4]: < 5 min |
| O=c1c2[nH]c(-c3ccccc3Cl)nc2c2ccc(Br)cc2n1Cc1ccccc1 | 6.65 | – |
| Cn1c(-c2ccccc2Cl)nc2c(=O)[nH]c3cc(Br)ccc3c21 | < 5.00 | – |
| Cn1c(-c2ccccc2Cl)nc2c3ccc(Br)cc3[nH]c(=O)c21 | 5.01 | – |
| Nc1nc2cc(Br)ccc2c2[nH]c(-c3ccccc3Cl)nc12 | 5.97 | – |
| S=c1[nH]c2cc(Br)ccc2c2nc(-c3ccccc3Cl)[nH]c12 | 7.08 | – |
